According to PMC4254850 (Clinical cancer research : an official journal of the …, 2014):
Entries after “also recorded” stand apart in the source; their conditions may differ.

What was measured:
advanced solid tumors = experiment: Tumor response; type: in vivo, human
Procedure, shortened: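 Response assessed by RECIST v1.1 using imaging at baseline and every two cycles in patients dosed orally, QD or BID, in 28-day cycles. Response data summarised with descriptive statistics.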

[1] = tested on: AKT phosphorylation (pAKT) in platelet-rich plasma (PRP); experiment: AKT phosphorylation in platelet-rich plasma; type: in vivo, human
Procedure, shortened: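 Oral single-dose run-in (Cycle 0, Day 1): citrated blood taken pre-dose and at 1, 2, 6, 24, 48 and 72 h, plus pre-dose on Cycle 1, Day 15. Spun 200 × g, 4°C, 15 min; PRP stabilised with phosphatase inhibitor, lysed with PMSF-containing buffer, snap-frozen. Phospho- and total AKT by quantitative electrochemiluminescent assay with recombinant active AKT standard curve per plate and spiked QC samples. p-AKT/total AKT expressed as % change from pre-treatment.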

[2] = tested on: human tumor xenograft models with PIK3CA mutations; conditions: in vivo; cited from earlier work

## CS(=O)(=O)N1CCc2c(-c3cnc(N)nc3)nc(N3CCOCC3)nc21 [CH5132799]
Advanced solid tumors; 48 mg BID
  Response by GCIG CA125 criteria, patient with PIK3CA H1047R-mutated clear cell ovarian cancer: partial response; also recorded: GCIG CA125 response
  Time on study of patient with GCIG CA125 response: 6 cycles
Advanced solid tumors; 72 mg BID
  Clinical response, heavily pre-treated patient with triple negative breast cancer (no PIK3CA or AKT mutations): marked symptomatic and objective improvement in their cutaneous skin lesions
Advanced solid tumors; all patients
  RECIST partial or complete responses: no RECIST partial or complete responses
  Study participants with best response of stable disease by RECIST: 21%
[1]; achieved at dose levels of 32 mg
  Maximal inhibition of p-AKT in PRP compared to baseline: approximately 50%
[1]; after single dose
  Duration of target engagement (reduction in phosphorylation of AKT in PRP): less than 24 hours
[1]; p-AKT Ser473
  Dose levels at which p-AKT was consistently reduced in PRP: 8 to 96 mg
[1]; single dose, 2 hrs post-dose
  Dose with significant inhibition of PI3K signalling (reduction of AKT phosphorylation) in PRP: ≥ 32 mg
[2]
  Antitumor activity: significant antitumor activity
